Experiment [1] concerns Human immunodeficiency virus 1. As to the kind of experiment: Antiviral activity against HIV1 infected human C8166 cells assessed as inhibition of viral replication after 4 days by p24 antigen capture ELISA. It is filed as functional, organism-based. The note with it: Human immunodeficiency virus 1, C8166, 96 h.
For experiment [2], the system named is HeLa. Briefly: Cytotoxicity against human HeLa cells after 48 hrs by MTT assay. It is filed as functional, cell-based. The method, boiled down:
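Cells plated at 10^4/well and allowed to attach overnight. Exposed to compound dilutions from DMSO stock (vehicle 0.2% DMSO) for 4 h at 37 °C, then grown 48 h in fresh DMEM. MTT at 0.5 mg/mL added for 3 h, formazan dissolved in DMSO, absorbance at 540 nm; 5-fluorouracil as positive control.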

In experiment [3] the test system is MCF7. Briefly: Cytotoxicity against human MCF7 cells after 48 hrs by MTT assay. The class given is functional, cell-based. The note with it: MCF7, 48 h.
Experiment [4] relates to C8166. As to the kind of experiment: Cytotoxicity against human C8166 cells after 4 days by MTT assay. The class given is cell-based. To be noted: C8166, 96 h. The essentials:
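C8166 cells seeded at 3 × 10^4/well with various compound concentrations in triplicate, 37 °C, 5% CO2, run alongside the HIV-1 assay.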

Molecules are shown by their SMILES. Where only a bound is given, the exact number is not on record here.

Consider `CC1(C)CC(=O)C2=C(O1)C1=C[C@@H](C(C)(C)O)O[C@H]1[C@@H](O)C2` [PESTALOFICIOL I], for which the EC50 – broadly, the concentration that produces a half-maximal response – in experiment [1] was more than 100 µM. Also, the values for the IC50 in experiment [2] and in experiment [3] were more than 136 µM and 136 µM, respectively.
In the same order, the values of `CC(C)=CC[C@]12O[C@H]1[C@@H](O)CC1=C2OC(C)(C)CC1=O` [PESTALOFICIOL F] are more than 100 µM, more than 144 µM and more than 144 µM.
Regarding `CC(C)=CCc1cc(O)cc2c1OC(C)(C)CC2=O` [PESTALOFICIOL J], the EC50 in experiment [1] was found to be 8 µM. In addition, the IC50 (in general, the concentration that inhibits the measured activity by half) was 21.2 µM in experiment [2] and more than 154 µM in experiment [3]. Moreover, the CC50 (as a rule, the concentration giving 50% cytotoxicity) in experiment [4] is more than 100 µM.
For `CC(=O)OC1=CC(C)(C)Oc2c(CC=C(C)C)cc(O)cc21` [PESTALOFICIOL K], in experiment [1], the EC50 turned out to be 78.2 µM. Moreover, the IC50 in experiment [2] was 99.3 µM; in experiment [3], more than 132 µM.
The corresponding values for `CC(C)=CC=C1C2=C(C[C@H](O)[C@@H]1O)C(=O)CC(C)(C)O2` (mixture of isomers) are 89.2 µM, more than 144 µM and more than 144 µM.
`O=c1[nH]cc(F)c(=O)[nH]1` [FLUOROURACIL]: half-maximal inhibition in experiment [2] (IC50) was put at 10 µM.
As for `COC(=O)c1cc(OC)cc(O)c1C(=O)c1c(O)cc(C)c(C2=CC(C)(C)Oc3c(CC=C(C)C)cc(O)cc32)c1O` [PESTALOFICIOL L], in experiment [1], the EC50 is more than 100 µM. For the same molecule, the IC50 was 8.7 µM in experiment [2] and 17.4 µM in experiment [3].
